Only some compounds are listed: those with a hit (about 3.2% of all), similar ones and a draw of the others.
RORA act – activators of orphan receptor RORA, primary screen, cell-based, luminescence; activation, % at 10 µM; Nuclear receptor ROR-alpha (Homo sapiens), P35398; CHO-K1 Gal4-RORA LBD luciferase reporter; percent increase over mock-subtracted basal signal; 65,000 tested, 1.5% active;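 active = activation above the mean of all tested compounds plus 3 SD, cut at about 49% in these data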;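 note: 0% = DMSO-treated RORA cells and 100% = added signal equal to DMSO minus mock-transfected cells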
SF-1 act – activators of human SF-1, primary screen, cell-based, CHO-K1, Gal4-SF-1 LBD, luciferase luminescence; Steroidogenic factor 1 (Homo sapiens), Q13285; CHO-K1 Gal4-SF-1 LBD luciferase reporter; % increase over DMSO SF-1-specific signal; activation, % at 10 µM; 65,000 tested, 1.9% active;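 active = activation above the mean activation of all tested compounds plus 3 SD, cut at about 50% in these data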
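Material: CHO-K1 cells with Gal4–hSF-1 LBD chimera plus Gal4-driven luciferase / Input: 4,000 CHO-K1 cells per well / Incubation: compound exposure 20 h at 37 °C / Signal: luminescence read 15 min after SteadyLite luciferase reagent, after room-temperature equilibration / Read-out: percent activation versus DMSO / Benchmarks: DMSO negative control and −SF1 background wells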
E coli RNAP – E. coli RNAP inhibitors, biochemical; E. coli RNA polymerase, fluorescence transcription assay; inhibition, %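 (tested at 10 µM)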; DNA-directed RNA polymerase subunit beta (Escherichia coli (strain K12)), P0A8V2; AID 559, 2006; 62,000 tested, 0.2% active; in the data active = inhibition above about 20%;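 note: 0% = enzyme without compound and 100% = no enzyme blank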
BAP1 inh – inhibitors of BAP1 deubiquitinase, primary screen, biochemical, Ub-AMC fluorescence, kinetic; Ubiquitin carboxyl-terminal hydrolase BAP1 (Homo sapiens), Q92560; recombinant BAP1, Ub-AMC hydrolysis fluorescence kinetic; active compounds read low; activity remaining (% of control), % at 20 µM; 72,000 tested, 0.48% active;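 active = activity remaining at or below 50% of control, provided the compound also passes the data quality filters; inactive = the rest, including low values that fail the filters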;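 note: 100% = DMSO wells rate and 0% = substrate alone blank rate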
JNK3 blocker – JNK3 kinase activity inhibitors, primary screen, biochemical, human, purified enzyme; Mitogen-activated protein kinase 10 (Homo sapiens), P53779; HTS; inhibition, % at 8 µM; 60,000 tested, 0.61% active; in the data active = inhibition above about 17%;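 note: 0% = DMSO and 100% = reference inhibitor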
BAP1 inh conf – BAP1 deubiquitinase inhibitors, hit retest, confirmation, orthogonal assay, biochemical, Ub-ethyl ester substrate, HPLC readout. shares compounds with BAP1 inh. purified BAP1, Ub-ethyl ester hydrolysis; active compounds read low. % of control activity, % at 20 µM. 310 tested, 8% active. AID 753, 2007;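 active = percent of control activity at or below 60%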
Active calls of the source: *.

Nc1c(-c2ccccc2)n[nH]c1-c1ccccc1 was read as RORA act 35, SF-1 act 15, E coli RNAP 3, BAP1 inh 112 and JNK3 blocker -5.
`CN1C(=O)CSc2ccc(NC(=O)N3CCC(N4CCCCC4)CC3)cc21` gave RORA act -2, SF-1 act -40, E coli RNAP 6, BAP1 inh 119 and JNK3 blocker -7.
Screening O=C(Nc1ccccc1NC(=O)NC1CCCCC1)NC1CCCCC1 returned RORA act 16, SF-1 act -84, E coli RNAP 6, BAP1 inh 46*, JNK3 blocker 0 and BAP1 inh conf 104.
COc1ccc(NC(=O)c2ccc(COc3ccccc3Br)o2)cc1OC was read as RORA act 28, SF-1 act 9, E coli RNAP -1, BAP1 inh 83 and JNK3 blocker 6.
`CCn1c(SCC(=O)Nc2nnc(C)s2)nnc1-c1ccncc1` gave RORA act -19, SF-1 act -4, E coli RNAP 7, BAP1 inh 72 and JNK3 blocker -6.
`COc1ccc(Nc2cc(C)nc3ccccc23)cc1` gave RORA act -2, SF-1 act -3, E coli RNAP 7, BAP1 inh 94 and JNK3 blocker 4.
Screening CC1=C(C(=O)Nc2ccccc2)C(c2ccc(C)o2)n2c(s/c(=C\c3ccco3)c2=O)=N1 (stereo not drawn) returned RORA act 16, SF-1 act 31, E coli RNAP 11, BAP1 inh 39*, JNK3 blocker -6 and BAP1 inh conf 111.
Screening Cc1cccc2cc(CN(Cc3cccs3)C3(c4nnnn4C4CCCC4)CCCC3)c(=O)[nH]c12 returned RORA act -29, SF-1 act -11, E coli RNAP 2, BAP1 inh 33*, JNK3 blocker -1 and BAP1 inh conf 74.
Screening CCOC(=O)c1oc2ccc(S(=O)(=O)n3nc(-c4ccc(OC)cc4)cc3N)cc2c1C returned RORA act 3, SF-1 act 11, E coli RNAP 2, BAP1 inh 45*, JNK3 blocker 5 and BAP1 inh conf 75.
For CC1CCCN(S(=O)(=O)c2ccc(NC(=O)Cn3nnc(-c4ccccc4F)n3)cc2)C1 (stereo not drawn) the results were RORA act 10, SF-1 act 14, E coli RNAP 3, BAP1 inh 39*, JNK3 blocker 12 and BAP1 inh conf 26*.
For CSc1ccc(C2C(C#N)=C(N)Oc3c2ccc(=O)c2c(C)oc(C)c32)cc1 (stereo not drawn) the results were RORA act -4, SF-1 act 16, E coli RNAP 4, BAP1 inh 32*, JNK3 blocker 0 and BAP1 inh conf 118.
`Cn1nnc2cc(C(=O)N3CCN(c4ccccc4)CC3)ccc21` gave RORA act -5, SF-1 act 16, E coli RNAP 13, BAP1 inh 132 and JNK3 blocker -9.
O=C1NC(c2ccncc2)Nc2ccccc21 (stereo not drawn) was read as RORA act -29, SF-1 act -13 and JNK3 blocker 0.
Screening CCOC(=O)c1[nH]c(CSc2nnnn2-c2ccccc2C)c(C(=O)OCC)c1C returned RORA act -5, SF-1 act -12, E coli RNAP 7, BAP1 inh 35*, JNK3 blocker -7 and BAP1 inh conf 93.
`CCc1cc(C(=O)Cc2cnn(-c3ccccc3)c2)c(O)cc1O` gave RORA act -18, SF-1 act -10, E coli RNAP 0, BAP1 inh 45*, JNK3 blocker 4 and BAP1 inh conf 129.
For c1ccc2nc(N3CCOCC3)c(N3CCOCC3)nc2c1 the results were RORA act 2, SF-1 act 6, BAP1 inh 128 and JNK3 blocker 6.
Screening CCCCNc1cc(C(=O)O)cc(S(N)(=O)=O)c1Oc1ccccc1 returned RORA act -2, SF-1 act 6, E coli RNAP 6 and JNK3 blocker -4.
